Assay results published in paper PMC5538437 (Genes & Development, 2017).

Tested on: 4EHP
Assay: Pull-down / coimmunoprecipitation with 4EHP in HEK293T cell lysates
Type: binding, human
Settings: HEK293T cells, GFP-tagged protein and V5-SBP-4EHP, Western blot
How it was run: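 Streptavidin-bead pull-down from RNase A-treated HEK293T lysates of cells expressing V5-SBP-tagged 4EHP or eIF4E (wild type or mutants). Co-bound endogenous GYF2, 4E-T and 4E-BP1 were probed; for 4EHP, co-expressed GFP-4E-BP1 was also probed, with V5-SBP-MBP as negative control. Inputs and bound fractions were analysed by Western blot with anti-V5, anti-GFP, anti-GYF2 and other antibodies, using ECL detection.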

| Molecule | interaction with 4EHP in cells, overexpressed binding partner |
| --- | --- |
| 4E-BP1 C: 4E-BP1 Y54A, L59A; canonical motif mutant | abolished its interaction with 4EHP |
| GYF1 NC*: GYF1 L60D, F65D, V68D; non-canonical mutant (protein, UniProt O75420 1-1035, looked up, variant L60D F65D V68D) GRB10-interacting GYF protein …: MAAETLNFGPEWLRALSGGGSVASPPPSPAMPKYKLADYRYGREEMLALYVKENKVPEEDQDKEDAADLQDEPLQPLALEPLTEEEQRNFSLSVNSVAVLRLMGKGAGPPLAGTSRGRGSTRSRGRGRGDSCFYQRSIEEGDGAFGRSPREIQRSQSWDDRGERRFEKSARRDGARCGFEEGGAGPRKEHARSDSENWRSLREEQEEEEEGSWRLGAGPRRDGDRWRSASPDGGPRSAGWREHGERRRKFEFDLRGDRGGCGEEEGRGGGGSSHLRRCRAPEGFEEDKDGLPEWCLDDEDEEMGTFDASGAFLPLKKGPKEPIPEEQELDFQGLEEEEEPSEGLEEEGPEAGGKELTPLPPQEEKSSSPSPLPTLGPLWGTNGDGDETAEKEPPAAEDDIRGIQLSPGVGSSAGPPGDLEDDEGLKHLQQEAEKLVASLQDSSLEEEQFTAAMQTQGLRHSAAATALPLSHGAARKWFYKDPQGEIQGPFTTQEMAEWFQAGYFSMSLLVKRGCDEGFQPLGEVIKMWGRVPFAPGPSPPPLLGNMDQERLKKQQELAAAALYQQLQHQQFLQLVSSRQLPQCALREKAALGDLTPPPPPPPQQQQQQLTAFLQQLQALKPPRGGDQNLLPTMSRSLSVPDSGRLWDVHTSASSQSGGEASLWDIPINSSTQGPILEQLQLQHKFQERREVELRAKREEEERKRREEKRRQQQQEEQKRRQEEEELFRRKHVRQQELLLKLLQQQQAVPVPPAPSSPPPLWAGLAKQGLSMKTLLELQLEGERQLHKQPPPREPARAQAPNHRVQLGGLGTAPLNQWVSEAGPLWGGPDKSGGGSSGLGLWEDTPKSGGSLVRGLGLKNSRSSPSLSDSYSHLSGRPIRKKTEEEEKLLKLLQGIPRPQDGFTQWCEQMLHTLSATGSLDVPMAVAILKEVESPYDVHDYIRSCLGDTLEAKEFAKQFLERRAKQKASQQRQQQQEAWLSSASLQTAFQANHSTKLGPGEGSKAKRRALMLHSDPSILGYSLHGSSGEIESVDDY | did not affect binding to overexpressed 4EHP in human cells |
| GYF2 NC*: GYF2 L62D, F67D, I70D; non-canonical mutant (protein, UniProt Q6Y7W6 2-1299, looked up, variant L62D F67D I70D) GRB10-interacting GYF protein …: AAETQTLNFGPEWLRALSSGGSITSPPLSPALPKYKLADYRYGREEMLALFLKDNKIPSDDLDKEDLPDLQEEPLPPLALVPFTEEEQRNFSMSVNSAAVLRLTGRGGGGTVVGAPRGRSSSRGRGRGRGECGFYQRSFDEVEGVFGRGGGREMHRSQSWEERGDRRFEKPGRKDVGRPNFEEGGPTSVGRKHEFIRSESENWRIFREEQNGEDEDGGWRLAGSRRDGERWRPHSPDGPRSAGWREHMERRRRFEFDFRDRDDERGYRRVRSGSGSIDDDRDSLPEWCLEDAEEEMGTFDSSGAFLSLKKVQKEPIPEEQEMDFRPVDEGEECSDSEGSHNEEAKEPDKTNKKEGEKTDRVGVEASEETPQTSSSSARPGTPSDHQSQEASQFERKDEPKTEQTEKAEEETRMENSLPAKVPSRGDEMVADVQQPLSQIPSDTASPLLILPPPVPNPSPTLRPVETPVVGAPGMGSVSTEPDDEEGLKHLEQQAEKMVAYLQDSALDDERLASKLQEHRAKGVSIPLMHEAMQKWYYKDPQGEIQGPFNNQEMAEWFQAGYFTMSLLVKRACDESFQPLGDIMKMWGRVPFSPGPAPPPHMGELDQERLTRQQELTALYQMQHLQYQQFLIQQQYAQVLAQQQKAALSSQQQQQLALLLQQFQTLKMRISDQNIIPSVTRSVSVPDTGSIWELQPTASQPTVWEGGSVWDLPLDTTTPGPALEQLQQLEKAKAAKLEQERREAEMRAKREEEERKRQEELRRQQEEILRRQQEEERKRREEEELARRKQEEALRRQREQEIALRRQREEEERQQQEEALRRLEERRREEEERRKQEELLRKQEEEAAKWAREEEEAQRRLEENRLRMEEEAARLRHEEEERKRKELEVQRQKELMRQRQQQQEALRRLQQQQQQQQLAQMKLPSSSTWGQQSNTTACQSQATLSLAEIQKLEEERERQLREEQRRQQRELMKALQQQQQQQQQKLSGWGNVSKPSGTTKSLLEIQQEEARQMQKQQQQQQQHQQPNRARNNTHSNLHTSIGNSVWGSINTGPPNQWASDLVSSIWSNADTKNSNMGFWDDAVKEVGPRNSTNKNKNNASLSKSVGVSNRQNKKVEEEEKLLKLFQGVNKAQDGFTQWCEQMLHALNTANNLDVPTFVSFLKEVESPYEVHDYIRAYLGDTSEAKEFAKQFLERRAKQKANQQRQQQQLPQQQQQQPPQQPPQQPQQQDSVWGMNHSTLHSVFQTNQSNNQQSNFEAVQSGKKKKKQKMVRADPSLLGFSVNASSERLNMGEIETLDDY | did not affect binding to overexpressed 4EHP in human cells |
| GYF1 A1*: GYF1 P76D, L77A; auxiliary site 1 mutant (protein, UniProt O75420 1-1035, looked up, variant P76D L77A) GRB10-interacting GYF protein …: MAAETLNFGPEWLRALSGGGSVASPPPSPAMPKYKLADYRYGREEMLALYVKENKVPEELQDKEFAAVLQDEPLQDAALEPLTEEEQRNFSLSVNSVAVLRLMGKGAGPPLAGTSRGRGSTRSRGRGRGDSCFYQRSIEEGDGAFGRSPREIQRSQSWDDRGERRFEKSARRDGARCGFEEGGAGPRKEHARSDSENWRSLREEQEEEEEGSWRLGAGPRRDGDRWRSASPDGGPRSAGWREHGERRRKFEFDLRGDRGGCGEEEGRGGGGSSHLRRCRAPEGFEEDKDGLPEWCLDDEDEEMGTFDASGAFLPLKKGPKEPIPEEQELDFQGLEEEEEPSEGLEEEGPEAGGKELTPLPPQEEKSSSPSPLPTLGPLWGTNGDGDETAEKEPPAAEDDIRGIQLSPGVGSSAGPPGDLEDDEGLKHLQQEAEKLVASLQDSSLEEEQFTAAMQTQGLRHSAAATALPLSHGAARKWFYKDPQGEIQGPFTTQEMAEWFQAGYFSMSLLVKRGCDEGFQPLGEVIKMWGRVPFAPGPSPPPLLGNMDQERLKKQQELAAAALYQQLQHQQFLQLVSSRQLPQCALREKAALGDLTPPPPPPPQQQQQQLTAFLQQLQALKPPRGGDQNLLPTMSRSLSVPDSGRLWDVHTSASSQSGGEASLWDIPINSSTQGPILEQLQLQHKFQERREVELRAKREEEERKRREEKRRQQQQEEQKRRQEEEELFRRKHVRQQELLLKLLQQQQAVPVPPAPSSPPPLWAGLAKQGLSMKTLLELQLEGERQLHKQPPPREPARAQAPNHRVQLGGLGTAPLNQWVSEAGPLWGGPDKSGGGSSGLGLWEDTPKSGGSLVRGLGLKNSRSSPSLSDSYSHLSGRPIRKKTEEEEKLLKLLQGIPRPQDGFTQWCEQMLHTLSATGSLDVPMAVAILKEVESPYDVHDYIRSCLGDTLEAKEFAKQFLERRAKQKASQQRQQQQEAWLSSASLQTAFQANHSTKLGPGEGSKAKRRALMLHSDPSILGYSLHGSSGEIESVDDY | did not affect binding to overexpressed 4EHP in human cells |
